# In ChEMBL document CHEMBL4834412, “2,4,5-Trisubstituted Pyrimidines as Potent HIV-1 NNRTIs: Rational Design, Synthesis, Activity Evaluation, and Crystallographic Studies” (J Med Chem, 2021):
# How the values were obtained:
# [1] = test system: Human immunodeficiency virus 2; test: Antiviral activity against HIV-2 ROD infected in human MT4 cells assessed as protection against virus-induced cytopathogenicity after 5 days by MTT assay; details: Human immunodeficiency virus 2, ROD, MT4, 120 h
# [2] = test system: Human immunodeficiency virus 1; test: Antiviral activity against HIV-1 harboring RT Y181C mutant infected in human MT4 cells assessed as protection against virus-induced cytopathogenicity after 5 days by MTT assay; type: functional, organism-based; details: Human immunodeficiency virus 1, MT4, 120 h
# [3] = test system: Human immunodeficiency virus 1; test: Antiviral activity against HIV-1 strain IIIB infected in human MT4 cells assessed as protection against virus-induced cytopathicity after 5 days by MTT assay; type: functional, organism-based; details: Human immunodeficiency virus 1, IIIB, MT4, 120 h
# [4] = test system: Human immunodeficiency virus 1; test: Antiviral activity against HIV-1 harboring RT K103N mutant infected in human MT4 cells assessed as protection against virus-induced cytopathogenicity after 5 days by MTT assay; type: functional, organism-based; details: Human immunodeficiency virus 1, MT4, 120 h
# [5] = test system: Human immunodeficiency virus 1; test: Antiviral activity against HIV-1 harboring RT L100I mutant infected in human MT4 cells assessed as protection against virus-induced cytopathogenicity after 5 days by MTT assay; type: functional, organism-based; details: Human immunodeficiency virus 1, MT4, 120 h
# [6] = test system: Human immunodeficiency virus 1; test: Antiviral activity against HIV-1 harboring RT E138K mutant infected in human MT4 cells assessed as protection against virus-induced cytopathogenicity after 5 days by MTT assay; type: functional, organism-based; details: Human immunodeficiency virus 1, MT4, 120 h
# [7] = test system: Human immunodeficiency virus 1; test: Antiviral activity against NNRTI-resistant HIV-1 RES056 harboring RT K103N/Y181C mutant infected in human MT4 cells assessed as protection against virus-induced cytopathogenicity after 5 days by MTT assay; type: functional, organism-based; details: Human immunodeficiency virus 1, RES056, MT4, 120 h
# [8] = test system: Human immunodeficiency virus 1; test: Antiviral activity against HIV-1 harboring RT Y188L mutant infected in human MT4 cells assessed as protection against virus-induced cytopathogenicity after 5 days by MTT assay; type: functional, organism-based; details: Human immunodeficiency virus 1, MT4, 120 h
# [9] = test system: Human immunodeficiency virus 1; test: Antiviral activity against HIV-1 harboring RT F227L/V106A mutant infected in human MT4 cells assessed as protection against virus-induced cytopathogenicity after 5 days by MTT assay; type: functional, organism-based; details: Human immunodeficiency virus 1, MT4, 120 h
# [10] = Acute toxicity in Kunming mouse assessed as body weight change at 2000 mg/kg, po single dose measured up to 2 weeks; type: organism-based; details: in vivo, 336 h
# How it was run: (§1)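 Kunming mice, 20 total, randomly split into two groups: vehicle control (0 mg/kg) or single oral 2000 mg/kg dose on day 1. Animals observed for toxic symptoms and mortality over the following two weeks; body weight tracked and expressed as relative change.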
# [11] = Tmax in Sprague-Dawley rat at 20 mg/kg, po; type: ADME, organism-based; details: in vivo
# How it was run: (§2)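 Sprague Dawley rats given a single 2 mg/kg intravenous or 20 mg/kg oral dose. Plasma concentration–time profiles followed. PK parameters reported as mean ± SD, n = 3.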
# [12] = Acute toxicity in Kunming mouse assessed as mortality at 2000 mg/kg, po single dose measured up to 2 weeks; type: organism-based; details: in vivo, 336 h
# How it was run: as §1
# [13] = Tmax in Sprague-Dawley rat at 2 mg/kg, iv; type: ADME, organism-based; details: in vivo
# How it was run: as §2
# [14] = Acute toxicity in Kunming mouse assessed as toxic symptoms at 2000 mg/kg, po single dose measured up to 2 weeks; type: organism-based; details: in vivo, 336 h
# How it was run: as §1
Compound,EC50 [1] [nM],EC50 [2] [nM],EC50 [3] [nM],EC50 [4] [nM],EC50 [5] [nM],EC50 [6] [nM],EC50 [7] [nM],EC50 [8] [nM],EC50 [9] [nM],Activity [10],Tmax [11] [min],Activity [12],Tmax [13] [min],Activity [14]
Cc1cc(C#N)cc(C)c1Oc1nc(NC2CCN(Cc3ccc(S(C)(=O)=O)cc3)CC2)ncc1-c1ccco1,> 7460,26.4,4.52,5.92,20.4,27.4,233,28.8,110,,,,,
Cc1cc(C#N)cc(C)c1Oc1nc(NC2CCN(Cc3ccc(S(N)(=O)=O)cc3)CC2)ncc1-c1cccs1,≥ 33400,10.7,4.57,5.39,5.92,7.71,103,9.31,30.2,,,,,
Cc1cc(C#N)cc(C)c1Oc1nc(NC2CCN(Cc3ccc(S(N)(=O)=O)cc3)CC2)ncc1-c1ccsc1,> 6120,12.3,5.09,4.7,15.4,19.7,209,30.3,85.3,,,,,
Cc1cc(C#N)cc(C)c1Oc1nc(NC2CCN(Cc3ccc(C(N)=O)cc3)CC2)ncc1-c1ccoc1,> 182000,9.81,3.4,3.44,10.1,11.2,108,21.1,307,,,,,
Cc1cc(C#N)cc(C)c1Oc1nc(NC2CCN(Cc3ccc(C(N)=O)cc3)CC2)ncc1-c1ccncc1,> 36000,6.79,3.75,3.79,4.26,10.9,24.4,6.79,10.4,Non-Toxic,60,Non-Toxic,19.8,Non-Toxic
Cc1cc(C#N)cc(C)c1Oc1nc(NC2CCN(Cc3ccc(C(N)=O)cc3)CC2)ncc1-c1ccco1,,14.9,5.78,3.73,38.2,11.9,254,23.3,161,,,,,
